Screening data from PubChem BioAssay.
A selection: hits, their analogues and other compounds. The true share with any hit is near 2.3%.
TRPC6 inhibitor: mouse TRPC6 channel inhibition. HEK293-TRPC6, membrane potential dye, ACh-evoked depolarization; active compounds read low. B-score at 10 µM. Q61143. 310,000 tested, 1.1% active;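 active means B-score under library mean minus 3 SD, initial fluorescence not abnormally high, positive integrated signal ratio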;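 further: B-score derived from integrated fluorescence ratio over the kinetic read; more negative B-score means stronger inhibition of depolarization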
Target sequence (Q61143 whole entry, looked up): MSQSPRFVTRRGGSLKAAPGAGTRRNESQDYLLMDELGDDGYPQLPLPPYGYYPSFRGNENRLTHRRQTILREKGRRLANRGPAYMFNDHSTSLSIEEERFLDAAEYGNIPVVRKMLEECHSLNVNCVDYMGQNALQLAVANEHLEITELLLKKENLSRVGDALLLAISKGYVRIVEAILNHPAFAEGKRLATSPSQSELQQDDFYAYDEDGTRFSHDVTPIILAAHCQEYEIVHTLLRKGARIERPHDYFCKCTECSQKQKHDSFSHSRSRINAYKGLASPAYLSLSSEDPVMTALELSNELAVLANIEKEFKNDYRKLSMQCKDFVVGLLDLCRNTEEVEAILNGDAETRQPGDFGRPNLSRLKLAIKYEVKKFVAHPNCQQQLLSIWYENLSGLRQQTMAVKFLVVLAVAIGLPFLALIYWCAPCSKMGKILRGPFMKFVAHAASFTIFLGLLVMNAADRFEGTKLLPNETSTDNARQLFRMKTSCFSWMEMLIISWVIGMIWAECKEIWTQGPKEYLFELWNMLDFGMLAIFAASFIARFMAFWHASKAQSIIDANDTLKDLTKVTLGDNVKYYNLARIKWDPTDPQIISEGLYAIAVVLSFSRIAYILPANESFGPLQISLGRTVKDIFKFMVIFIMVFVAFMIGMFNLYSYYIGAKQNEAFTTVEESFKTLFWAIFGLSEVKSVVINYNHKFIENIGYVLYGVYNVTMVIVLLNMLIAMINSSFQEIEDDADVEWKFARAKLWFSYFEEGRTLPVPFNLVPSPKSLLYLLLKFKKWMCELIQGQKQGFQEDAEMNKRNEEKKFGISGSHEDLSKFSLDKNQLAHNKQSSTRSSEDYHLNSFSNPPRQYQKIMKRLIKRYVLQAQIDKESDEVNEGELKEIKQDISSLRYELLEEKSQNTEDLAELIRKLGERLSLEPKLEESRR
TRPC4 block: TRPC4 (mouse) channel inhibition; Q9QUQ5; HEK293 TRPC4beta/mu-opioid, DAMGO-evoked Fluo4 calcium flux; active compounds read low; B-score at 10 µM; 300,000 tested, 0.39% active;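 active means B-score over 3 SD under the library average, no early fluorescence shift, positive overall ratio signal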
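Assay system: HEK293 cells with stable TRPC4beta plus mu-opioid receptor expression. Dosing: single dose. Measured by: Fluo4 Ca2+ flux fluorescence. Also added: DAMGO in two steps, submaximal then maximal. Read-out: B score from integrated Fluo4 fluorescence ratio.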
TRPC4 act: activators of mouse TRPC4 channel | Q9QUQ5 | HEK293 TRPC4beta/mu-opioid, Fluo4 calcium fluorescence; active compounds read high | B-score at 10 µM | 310,000 tested, 0.49% active | AID 2237;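 active means B-score above 5 SD of library B-scores, and initial fluorescence ratio not above library mean plus 5 SD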;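 further: positive B-score marks a calcium rise read as TRPC4 activation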
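Technique: kinetic Fluo4 calcium fluorescence; Test system: TRPC4beta and mu-opioid receptor HEK293 stable cells; Measure: B-scored integrated calcium fluorescence ratio; Benchmarks: low control buffer alone, high control maximal DAMGO; Schedule: 45 min room-temperature Fluo4 loading, 110 s read.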
TRPC4 potent: allosterically enhances the mouse TRPC4 cation channel | B-score at 10 µM | HEK293 TRPC4beta/mu-opioid, DAMGO EC20, Fluo-4 Ca2+ flux; active compounds read high | Q9QUQ5 | 310,000 tested, 0.42% active | AID 2227;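 active means B-score of calcium response area above 5 SD of library B-scores, with initial fluorescence ratio within 5 SD of library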
TRPC6 act: activators of mouse TRPC6 channel; AID 2550; B-score at 10 µM; HEK293-TRPC6 membrane potential dye fluorescence; active compounds read high; 310,000 tested, 0.13% active;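 active means B-score of the integrated fluorescence ratio above library mean plus 3 SD, and starting fluorescence ratio within library mean plus 5 SD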;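 further: higher score means more depolarization so channel activation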
TRPC4 sel inh 2: second selectivity test of TRPC6 inhibitors: effect on mouse TRPC4. shares compounds with TRPC6 inhibitor. HEK293 TRPC4/MOR, membrane potential dye fluorescence; channel activated by saturating DAMGO dose. inhibition, % at 10 µM. 920 tested, 42% active;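 active means compounds whose fluorescence signal differed from control wells by over 3 SD, either direction, in both duplicate plates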
TRPC4 spec: tests whether TRPC6 inhibitors also affect mouse TRPC4; HEK293 TRPC4/mu-opioid, membrane potential fluorescence; shares compounds with TRPC6 inhibitor; activity change, negative = inhibition, % at 10 µM; 920 tested, 61% active; AID 2777;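 active means rise or fall in signal beyond 3 SD of buffer-only wells in both replicate plates, either sign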;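 further: integrated kinetic ratio of fluorescence range over baseline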
HEK293 MPD ctr 2-1: parental HEK293 nonspecific activity of TRPC6 inhibitors, second screen; signal change vs control, % at 10 µM; 920 tested, 31% active; shares compounds with TRPC6 inhibitor; parental HEK293 membrane potential dye fluorescence; maximal acetylcholine challenge after compound addition;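 active means membrane potential signal moving either way by over 3 SD of the maximum-effect control, in both duplicate plates, meaning non-specific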
HEK293 MPD ctr-1: checks TRPC6 inhibitor effects in parental HEK293 cells; parental HEK293 membrane potential dye fluorescence; shares compounds with TRPC6 inhibitor; membrane potential signal change, % at 10 µM; AID 2780; 920 tested, 60% active;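 active means membrane potential signal shifting up or down by more than 3 SD of buffer-only wells, on both duplicate plates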
HEK293 MPD ctr-2: counter-screen for TRPC6 modulators: effect in parental HEK293 cells; shares compounds with TRPC6 inhibitor; membrane potential dye fluorescence; membrane potential signal change, % at 10 µM; 2,400 tested, 51% active; AID 488924;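 active means membrane potential signal moves up or down beyond 5 SD from buffer-only wells, on both duplicate plates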
HEK293 MPD ctr 2-2: parental HEK293 nonspecific activity of TRPC6 modulators, second screen. 2,400 tested, 14% active. membrane potential dye fluorescence; after compound, maximal acetylcholine stimulation. AID 488926. inhibition, % at 10 µM. shares compounds with TRPC6 inhibitor;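 active means membrane potential signal drops by more than 5 SD from the mean control signal, in both duplicate plates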
TRPC4/MOR mod: tests whether TRPC6 modulators also affect mouse TRPC4. shares compounds with TRPC6 inhibitor. HEK293 TRPC4/mu-opioid, membrane potential fluorescence. percent change from control (negative = decrease, positive = increase), % at 10 µM. 2,400 tested, 69% active. AID 488927;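 active means membrane potential signal moved up or down beyond 5 SD of buffer control wells, in both duplicate plates, actives on both sides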
TRPC4/MOR inh 2: mouse TRPC4 off-target activity of TRPC6 modulators, second screen; shares compounds with TRPC6 inhibitor; HEK293 TRPC4/mu-opioid, membrane potential dye fluorescence; stimulated with maximal-effect DAMGO; inhibition, % at 10 µM; 2,400 tested, 55% active;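 active means drop in membrane potential signal beyond 5 SD of the control wells in both duplicate plates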;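 further: TRPC4 counter screen for TRPC6 hits run under conditions tuned for TRPC6 not TRPC4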
TRPC6 block conf: mouse TRPC6 inhibitor confirmation. 3,300 tested, 43% active. HEK293-TRPC6, membrane potential dye, ACh-evoked depolarization. inhibition, % at 10 µM. AID 488960. shares compounds with TRPC6 inhibitor;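 active means fluorescence ratio falls more than 5 SD below the full-stimulation control mean, in both duplicate runs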;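 further: integrated fluorescence ratio of peak minus minimum over baseline after agonist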
TRPC6 act conf: mouse TRPC6 activator confirmation | shares compounds with TRPC6 inhibitor | HEK293-TRPC6 membrane potential dye fluorescence, FDSS | activation, % at 10 µM | 2,800 tested, 11% active | AID 488961;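 active means ratio signal rise beyond 5 SD above unstimulated control wells' mean, seen in both duplicate runs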
Of the large screens only hits and unclear results are named; the others gave an inactive call (follow-up assays come after a bar, where shown).

CCn1cc(C(=O)OCC(=O)N(C)C2CCS(=O)(=O)C2)c(=O)c2ccc(C)nc21 (stereo unspecified)	TRPC6 inhibitor -5.4 | HEK293 MPD ctr-2 -269% | HEK293 MPD ctr 2-2 inactive | TRPC4/MOR mod -54% | TRPC4/MOR inh 2 inactive | TRPC6 block conf 60% | TRPC6 act conf inactive
CCCCCC[N+](C)(C)CC/C=C1/c2ccccc2Sc2ccc(Cl)cc21	TRPC6 inhibitor -6.6, TRPC4 block -7 | TRPC4 sel inh 2 inactive | TRPC4 spec inactive | HEK293 MPD ctr 2-1 inactive | HEK293 MPD ctr-1 inactive | TRPC6 block conf 78% | TRPC6 act conf inactive
CC(Oc1ccc(Cl)cc1Cl)/C(N)=N/O (stereo unspecified)	none
Cc1cc(C)cc(N(CCC#N)C(=O)COC(=O)C2CCN(c3ccc(C(F)(F)F)cn3)CC2)c1	TRPC6 inhibitor -6.4 | HEK293 MPD ctr-2 inactive | HEK293 MPD ctr 2-2 inactive | TRPC4/MOR mod 14% | TRPC4/MOR inh 2 inactive | TRPC6 block conf inactive | TRPC6 act conf inactive
O=C1CN(C(=O)c2cc([N+](=O)[O-])ccc2Cl)C(c2ccccc2)c2cc(F)ccc2N1 (stereo unspecified)	none
CCOC(=O)c1ccc(NC(=O)c2ccc(C)c(S(=O)(=O)N3CCOCC3)c2)cc1	none
CCOC(=O)N1CCN(c2ccc(S(=O)(=O)N(Cc3ccccc3)Cc3ccccc3)cn2)CC1	TRPC6 inhibitor -5.3 | HEK293 MPD ctr-2 inactive | HEK293 MPD ctr 2-2 inactive | TRPC4/MOR mod 12% | TRPC4/MOR inh 2 inactive | TRPC6 block conf inactive | TRPC6 act conf inactive
O=C1CCC([N+](=O)[O-])C(c2ccccc2C(F)(F)F)N1 (stereo unspecified)	TRPC6 inhibitor -5.14 | HEK293 MPD ctr-2 inactive | HEK293 MPD ctr 2-2 inactive | TRPC4/MOR mod inactive | TRPC4/MOR inh 2 inactive | TRPC6 block conf inactive | TRPC6 act conf inactive
CCOc1cc(/C=C(/C#N)C(=O)Nc2ccc(O)cc2)cc(Br)c1O	TRPC6 inhibitor -9.7, TRPC4 act 43, TRPC6 act 28 | HEK293 MPD ctr-2 831% | HEK293 MPD ctr 2-2 194% | TRPC4/MOR mod 114% | TRPC4/MOR inh 2 29% | TRPC6 block conf inactive | TRPC6 act conf 177%
N=c1c2c3c(sc2ncn1Cc1ccccc1)CCCC3	TRPC6 inhibitor -6.46 | HEK293 MPD ctr-2 inactive | HEK293 MPD ctr 2-2 inactive | TRPC4/MOR mod -11.5% | TRPC4/MOR inh 2 39.0% | TRPC6 block conf inactive | TRPC6 act conf inactive
N#Cc1nnn2c1nc(N)c1c(F)cccc12	none
CCN1CCN(c2nc3c(c(=O)[nH]c(=O)n3C)n2CCCSc2ncccn2)CC1	TRPC6 inhibitor -5.41 | HEK293 MPD ctr-2 -188.5% | HEK293 MPD ctr 2-2 inactive | TRPC4/MOR mod -22.0% | TRPC4/MOR inh 2 46.5% | TRPC6 block conf inactive | TRPC6 act conf inactive
Cc1cc(N2CCCCC2)nc2ccc(NC(=O)CCC(=O)NCCC(C)C)cc12	TRPC6 inhibitor -8.01 | TRPC4 sel inh 2 inactive | TRPC4 spec -16.1% | HEK293 MPD ctr 2-1 224.5% | HEK293 MPD ctr-1 -227.5% | TRPC6 block conf inactive | TRPC6 act conf inactive
CCN(CC)CCCN(C(=O)c1ccc(OC)cc1)c1nc(-c2ccc(OC)cc2)cs1	TRPC6 inhibitor -9.11 | TRPC4 sel inh 2 23.5% | TRPC4 spec -17.6% | HEK293 MPD ctr 2-1 inactive | HEK293 MPD ctr-1 inactive | TRPC6 block conf 77.3% | TRPC6 act conf inactive
COc1cccc(NC(=O)c2cc([N+](=O)[O-])ccc2N2CCN(C)CC2)c1	none
O=c1[nH]c(-c2ccccc2)c(-c2ccccc2)nc1[N+](=O)[O-]	TRPC6 act 12 | HEK293 MPD ctr-2 inactive | HEK293 MPD ctr 2-2 inactive | TRPC4/MOR mod 16% | TRPC4/MOR inh 2 inactive | TRPC6 block conf inactive | TRPC6 act conf 48%
Cc1ccc(-c2nc(N3CCN(C)CC3)c3ccccc3n2)cc1	TRPC6 inhibitor -9 | TRPC4 sel inh 2 inactive | TRPC4 spec -21% | HEK293 MPD ctr 2-1 inactive | HEK293 MPD ctr-1 -360% | TRPC6 block conf inactive | TRPC6 act conf inactive
COc1cc2ccccc2cc1C(=O)Nc1cc(C)ccn1	none
O=C(CCN1CCCCC1)Nn1c(=S)[nH]c2ccccc2c1=O	none
COc1ccc(S(=O)(=O)N2CCN(C(=O)c3cccc(Cl)c3)CC2)cc1	TRPC6 inhibitor -5.6 | HEK293 MPD ctr-2 inactive | HEK293 MPD ctr 2-2 inactive | TRPC4/MOR mod 12% | TRPC4/MOR inh 2 inactive | TRPC6 block conf 56%
O=C1S/C(=C\c2ccc(N3CCOCC3)o2)C(=O)N1Cc1c(F)cccc1Cl	TRPC4 act 43, TRPC4 potent 17, TRPC6 act 28.4 | HEK293 MPD ctr-2 226.0% | HEK293 MPD ctr 2-2 inactive | TRPC4/MOR mod 117.0% | TRPC4/MOR inh 2 inactive | TRPC6 block conf inactive | TRPC6 act conf inactive
CC/C(=C\c1oc2cc3ccccc3cc2[n+]1CC)Nc1ccccc1	TRPC6 inhibitor -5.1 | HEK293 MPD ctr-2 inactive | HEK293 MPD ctr 2-2 inactive | TRPC4/MOR mod inactive | TRPC4/MOR inh 2 79.5% | TRPC6 block conf 59.0% | TRPC6 act conf inactive
O=C1c2ccccc2C(=O)N1CCc1nc(-c2ccc(Cl)cc2)no1	none
Cn1cc(C(=O)N/N=C/C2=C(N3CCOCC3)C(=C\c3ccccc3)/CC2)ccc1=O	none
Cc1ccc(S(=O)(=O)/N=C2/NC(=O)/C(=C/c3cc([N+](=O)[O-])ccc3O)S2)cc1	TRPC6 act 62.1 | HEK293 MPD ctr-2 390.0% | HEK293 MPD ctr 2-2 inactive | TRPC4/MOR mod 66.5% | TRPC4/MOR inh 2 inactive | TRPC6 block conf inactive | TRPC6 act conf 280.0%
COC(=O)c1ccc(N2CCN(C)CC2)c(NC(=O)c2cccnc2)c1	TRPC6 inhibitor -8.53, TRPC4 act 50 | HEK293 MPD ctr-2 -443.5% | HEK293 MPD ctr 2-2 84.5% | TRPC4/MOR mod -75.5% | TRPC4/MOR inh 2 55.5% | TRPC6 block conf 55.0% | TRPC6 act conf inactive
